Sampled rows, rich in hits. Any-hit rate of the full collection: about 3.1%.
T cruzi repl = blocks replication of Trypanosoma cruzi | T. cruzi beta-gal in NIH3T3, luminescence, 90 h | inhibition, % (no concentration beside the values) | hit rate 1.4% among 300,000 | AID 1885;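 active = mean inhibition across valid replicates above about 55%, limit read from the data; inconclusive = mean below that limit but half or more replicates reach it; inactive = mean below it, under half of replicates reach it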;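 also: signal also drops with host cell toxicity which is not excluded here; 0% = plate median of DMSO wells and 100% = zero luminescence signal; higher percent means less beta-gal luminescence so fewer parasites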
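System – NIH/3T3 host cells with β-galactosidase reporter T. cruzi · Doses – single 50 nL compound addition per well in DMSO · Reagent – 5000 T. cruzi trypomastigotes/well · Medium – Low-serum DMEM with 2% FBS · Timing – ≥90 h infection period, 3 h prior cell attachment · Evaluation – parasite load inhibition, % · Technique – GalScreen luminescence, 60 min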
PolyA inhibitor = inhibitors of polyadenylation in S. cerevisiae; hit rate 0.02% among 300,000; activity score, % at 12 µM; S. cerevisiae SKY197-pL101 polyadenylation reporter, beta-gal luminescence; efflux-impaired pdr1/pdr3 knockout yeast; score 100 = 6 SD above DMSO;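 active = lowest replicate activity score at least 50, where 100 means six control SD above control mean; inconclusive = lowest score under 50 but half or more replicates reach 50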;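 also: yeast exposed to compound for 9 h at 30 °C; higher score means more reporter readthrough which indicates perturbed polyadenylation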
HIF activator = HIF pathway transcriptional activation; U2OS HRE-luciferase reporter, luminescence; normalized: DMSO 0%, desferrioxamine 100%; activation, % at 7.5 µM (by protocol); hit rate 0.32% among 300,000;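 active = mean activation of at least 10% of the iron chelator positive control signal, with at least half of replicates also reaching 10%; inconclusive = mean and replicate majority disagree about reaching 10%; inactive = mean and most replicates under 10%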
CSC inhib = cancer stem cell inhibition; hit rate 1.1% among 300,000; cancer stem cell-like cells viability, luminescence; AID 2717; inhibition, % at 7.5 µM; in the data active = inhibition above about 75%; inconclusive = no clear call, values can overlap the other calls; tested in HMLE shEcad cells
Beta apoptosis = beta cell apoptosis inhibition; INS-1E cytokine-induced death, ATP luminescence, 48 h; percent of positive-control rescue, neutral wells zero; protection from apoptosis, % (no concentration beside the values); hit rate 0.8% among 300,000;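 active = Every replicate reaches about 75%, or at least half do and their mean reaches it too, limit read from the data; inconclusive = At least half of replicates reach the limit but their mean does not; inactive = Under half of replicates reach the limit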;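 also: 0% = cytokine-treated negative control wells and 100% = positive control rescue; higher means more ATP so stronger rescue from cytokine killing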
Calb FLC = affects C. albicans growth with fluconazole. C. albicans CaCi-2 + fluconazole, Alamar Blue growth, 48 h. growth inhibition, % (concentration not given with the values). hit rate 0.57% among 300,000. AID 1979;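 active = growth inhibition above about 58% in most replicates, limit read from the data, passing the limit was not always enough; inconclusive = exactly half the replicates above a set limit; inactive = most replicates below a set limit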;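 also: all wells also contain fluconazole at 8 µg/ml as a sub-toxic cotreatment; 0% = median of DMSO wells and 100% = median of geldanamycin control wells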
Active calls of the source: *.

For O=[N+]([O-])c1ccc(O)c(/C=N/Nc2ncnc3c2cnn3-c2ccccc2)c1 the results were T cruzi repl -8, PolyA inhibitor -13, HIF activator 0, CSC inhib 104*, Beta apoptosis 16 and Calb FLC 37.
C/C(=N\NC(=O)CCC(=O)Nc1ccccc1)c1cccs1 was read as T cruzi repl 0, PolyA inhibitor 13, HIF activator 0, CSC inhib -10, Beta apoptosis -2 and Calb FLC -15.
CCCCNC(=O)CSc1nc2ccc(Nc3nc(N4CCOCC4)nc(N4CCOCC4)n3)cc2s1 was read as T cruzi repl 31, PolyA inhibitor 4, HIF activator -1, CSC inhib -4, Beta apoptosis 5 and Calb FLC 8.
`Cc1ccc(S(=O)(=O)NC(=O)Nc2ccc(N(C)C)cc2)cc1` gave T cruzi repl 57*, PolyA inhibitor -19, HIF activator 1, CSC inhib -4, Beta apoptosis 6 and Calb FLC 87*.
For COc1ccc(/C=N/NC(=O)c2nnn(-c3nonc3N)c2CN(C)c2ccccc2)cc1 the results were T cruzi repl -4, PolyA inhibitor 8, HIF activator 0, CSC inhib -1, Beta apoptosis 2 and Calb FLC 8.
`CCc1ccc(N(C(=O)c2snc(C(N)=O)c2N)C(C(=O)NC2CCCC2)c2ccncc2)cc1` (stereo not drawn) gave T cruzi repl 7, PolyA inhibitor -7, HIF activator 3, Beta apoptosis 7 and Calb FLC -6.
CCc1ccc(Nc2n[n+](-c3ccccc3)c(-c3c(Cl)cccc3Cl)s2)cc1 was read as T cruzi repl 59*, PolyA inhibitor 13, HIF activator 3, CSC inhib 109*, Beta apoptosis 108* and Calb FLC 20.
Cc1cc(Cl)c(OCCOCCN2CCCC(C)C2)c(Br)c1 (stereo not drawn) was read as T cruzi repl 73*, PolyA inhibitor -17, HIF activator -1 and Calb FLC 3.
For COc1ccc([N+](=O)[O-])c(OC)c1C(=O)Nc1ccc(F)cc1F the results were T cruzi repl -9, PolyA inhibitor 4, HIF activator 0, CSC inhib -8, Beta apoptosis -8 and Calb FLC -5.
For C/C(=N\NC(=O)Cc1ccc(Cl)cc1)c1ccccc1O the results were T cruzi repl 63*, PolyA inhibitor -8, HIF activator 0, CSC inhib 9, Beta apoptosis 68 and Calb FLC -11.
Screening O=C(NNC(=O)c1c(O)c2ccccc2[nH]c1=O)c1ccccc1 returned T cruzi repl -2, PolyA inhibitor 21, HIF activator 0, CSC inhib -8, Beta apoptosis 0 and Calb FLC -12.
`CCCCCCCCCCC[N+](C)(C)CC/C=C1/c2ccccc2Sc2ccc(Cl)cc21` gave T cruzi repl 51, PolyA inhibitor 5, HIF activator 1, CSC inhib 59, Beta apoptosis 98* and Calb FLC 84*.
For COc1ccccc1C(CNC(=O)c1cccc(S(=O)(=O)NCc2ccccc2)c1)N(C)C (stereo not drawn) the results were T cruzi repl 9, PolyA inhibitor -13, HIF activator 0, CSC inhib -1, Beta apoptosis 0 and Calb FLC -6.
`O=c1c(Cl)c(NCCCO)cnn1-c1nc2ccccc2[nH]1` gave T cruzi repl -5, PolyA inhibitor -32, HIF activator 7, CSC inhib 43 and Calb FLC 78*.
Screening CCCCCc1ccc(OCCCC[n+]2ccc(C)cc2)c(CCCCC)c1 returned PolyA inhibitor -37, CSC inhib 17, Beta apoptosis 111* and Calb FLC 98*.
`Cc1sc2ncnc(N3CCN(CCOc4ccc(Cl)cc4)CC3)c2c1C` gave T cruzi repl 59*, PolyA inhibitor 18, HIF activator 0, CSC inhib 83*, Beta apoptosis 103* and Calb FLC inconclusive.
COc1ccc(N2CCN(CC(=O)Nc3ncc(C)s3)CC2)cc1 was read as T cruzi repl 5, PolyA inhibitor 9, HIF activator -1, CSC inhib -5, Beta apoptosis -1 and Calb FLC 14.
Cc1ccc([C@H]2C(C(=O)O)=CC[C@@H](c3ccc(Cl)cc3)N2S(=O)(=O)c2ccc(C)cc2)cc1 was read as Beta apoptosis -1.

High-throughput results from PubChem BioAssay.
